According to ChEMBL document CHEMBL3091301, “Xanthohumol modulates inflammation, oxidative stress, and angiogenesis in type 1 diabetic rat skin wound healing” (2013):
Active and inactive are the calls of the source. The rule behind the calls is not given here.

Key:
[1] = tested on: Rattus norvegicus; test: Antiinflammatory activity in streptozotocin-induced diabetic Wistar rat model assessed as reduction in IL1beta level in serum at 10 mg/L, po administered with superbock stout beer for 5 weeks prior to wounding measured on day 7 post-wounding by ELISA (reference value: 20.94 +/- 2.17 pg/mL); assay type: functional
[2] = tested on: Rattus norvegicus; test: (§1) Antioxidant activity in streptozotocin-induced diabetic Wistar rat model assessed as reduction in 3-NT protein expression in liver at 10 mg/L, po administered with superbock stout beer for 5 weeks prior to wounding measured on day 7 post-wounding by Western blotting analysis (reference value: 5.52 +/- 1.64%); assay type: functional; parameters: scale not given: the % may be the effect or the level left
[3] = tested on: Rattus norvegicus; test: Antioxidant activity in streptozotocin-induced diabetic Wistar rat model assessed as […] in H2O2 release in liver at 10 mg/L, po administered with superbock stout beer for 5 weeks prior to wounding measured on day 7 post-wounding by fluorescence assay relative to control; assay type: functional, organism-based
How it was run: (§2)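 Fresh kidney or liver cut into 3 mm3 pieces and incubated 90 min at 37 °C in oxygenated, shaken Krebs-HEPES (pH 7.4, 5 mM glucose). H2O2 released measured by Amplex Red fluorescence. Expressed as percent of healthy control; means ± SEM, n = 4–6.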

[4] = tested on: Rattus norvegicus; test: Antiangiogenic activity in streptozotocin-induced diabetic Wistar rat model assessed as decrease in microvessel density in wound region at 10 mg/L, po administered with superbock stout beer for […] prior to wounding measured on day 7 post-wounding by wound healing assay; assay type: functional, organism-based
How it was run: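 Beverage given ad libitum, renewed every two days, kept in dark bottles. Vessels counted in three dorsal skin wound sections per animal and normalized to section area; each separate stained endothelial cell or cluster counted as one vessel; n = 4–6.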

[5] = tested on: Rattus norvegicus; test: Antiinflammatory activity in streptozotocin-induced diabetic Wistar rat model assessed as reduction in N-acetylglucosaminidase level in serum at 10 mg/L, po administered with superbock stout beer for 5 weeks prior to wounding measured on day 7 post-wounding relative to control; assay type: functional, organism-based
[6] = tested on: Rattus norvegicus; test: Antioxidant activity in streptozotocin-induced diabetic Wistar rat model assessed as increase in reduced/oxidized glutathione ratio in serum at 10 mg/L, po administered with superbock stout beer for 5 weeks prior to wounding measured on day 7 post-wounding by RP-HPLC analysis; assay type: functional, organism-based
How it was run: (§3)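 Plasma reduced and oxidized glutathione separated and quantified by reversed-phase HPLC with a GSH/GSSG kit. Samples came from skin-injured STZ-diabetic rats after five weeks of ad libitum beverage. Expressed as percent of control; n = 4–6.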

[7] = tested on: Rattus norvegicus; test: as §1, with “hepatic” for “3-NT”, “carbonylation” for “expression in liver”, “13.80” for “5.52”, “1.12%)” for “1.64%)”; assay type: functional; parameters: scale not given: the % may be the effect or the level left
[8] = tested on: Rattus norvegicus; test: Antioxidant activity in streptozotocin-induced diabetic Wistar rat model assessed as reduction in protein carbonylation in kidney at 10 mg/L, po administered with superbock stout beer for 5 weeks prior to wounding measured on day 7 post-wounding by Western blotting analysis relative to control; assay type: functional, organism-based
[9] = tested on: Rattus norvegicus; test: Antiinflammatory activity in streptozotocin-induced diabetic Wistar rat model assessed as reduction in nitric oxide level in serum at 10 mg/L, po administered with superbock stout beer for 5 weeks prior to wounding measured on day 7 post-wounding by Griess method relative to control; assay type: functional, organism-based
[10] = tested on: Rattus norvegicus; test: Antioxidant activity in streptozotocin-induced diabetic Wistar rat model assessed as decrease in H2O2 release in kidney at 10 mg/L, po administered with superbock stout beer for 5 weeks prior to wounding measured on day 7 post-wounding by fluorescence assay relative to control; assay type: functional, organism-based; how it was run: as §2
[11] = tested on: Rattus norvegicus; test: Antioxidant activity in streptozotocin-induced diabetic Wistar rat model assessed as increase in reduced glutathione level in serum at 10 mg/L, po administered with superbock stout beer for 5 weeks prior to wounding measured on day 7 post-wounding by RP-HPLC analysis; assay type: functional, organism-based; how it was run: as §3
[12] = tested on: Rattus norvegicus; test: as §1, with “kidney” for “liver”, “3.76” for “5.52”, “0.57%)” for “1.64%)”; assay type: functional; parameters: scale not given: the % may be the effect or the level left
[13] = tested on: Rattus norvegicus; test: Antiangiogenic activity in streptozotocin-induced diabetic Wistar rat model assessed as reduction in VEGF-A level in plasma at 10 mg/L, po administered with superbock stout beer for 5 weeks prior to wounding measured on day 7 post-wounding by ELISA; assay type: functional, organism-based
How it was run: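 STZ-diabetic male Wistar rats (50 mg/kg i.p.; glucose >250 mg/dL) drinking the beverage ad libitum for five weeks, with skin injury. Plasma VEGF-A measured by rat VEGF Quantikine ELISA per kit instructions; means ± SEM, n = 4–6; ANOVA with Bonferroni.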

COc1cc(O)c(CC=C(C)C)c(O)c1C(=O)/C=C/c1ccc(O)cc1 [XANTHOHUMOL]
Activity [1]: 13.36 pg/mL
Activity [2]: 1.38%
Activity [3]: Active
Activity [4]: Active
Activity [5]: Active
Activity [6]: Active
Activity [7]: 4.67%
Activity [8]: Active
Activity [9]: Active
Activity [10]: Active
Activity [11]: Active
Activity [12]: 1.99%
Activity [13]: Active
